PubChem BioAssay AID652163 (Broad Institute, 2013)
“And” between values parts separate entries of the source, which are not always exact repeats. Identical values can stand only once. Out of some 360,000 compounds screened, about 500 (0.14%) were called active. The sample as a whole holds a higher share of actives than the screen did. A number with no mark means an inactive call.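 Rule for the calls: active = mean inhibition of at least 70% across replicates, with every replicate also reaching that level; inconclusive = mean inhibition reaches 70% but some replicates fall short; inactive = mean inhibition below 70%.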

These compounds were tested against Protein S100-A4 (Homo sapiens) (UniProt P26447) (assay: human S100A4 protein-peptide interaction blockers – biochemical, fluorescence polarization, TAMRA-MyoIIA peptide, primary screen (AID 652163)). Settings: at 10.7 µM, hits give high values.
Sequence of Protein S100-A4 (Homo sapiens) (P26447 whole entry, looked up): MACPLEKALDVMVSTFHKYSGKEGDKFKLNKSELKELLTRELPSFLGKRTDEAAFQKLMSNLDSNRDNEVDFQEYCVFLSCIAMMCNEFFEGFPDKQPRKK
Method in brief: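 Test system: S100A4 monomer protein. Medium: HEPES buffer with Ca2+, pH 7.2. Reagent: fluorescent myosin IIA peptide, 5 nM. Compound dosing: single-point compound testing. Timing: 5 min between mix addition and reading. Benchmarks: DMSO neutral and TFP positive wells.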

SMILES | inhibition
C/C=C/c1ccccc1[C@@H]1[C@@H](CO)N(S(=O)(=O)c2cccc(F)c2)[C@H]1C#N | 15.1%
CN1c2ccc(-c3ccccc3)cc2[C@@H]2[C@@H](CCN2C(=O)c2ccccc2)[C@H]1CO | 80% (active)
CCCC#Cc1ccc([C@@H]2[C@@H](CO)N3C(=O)CN(C(=O)Nc4ccc(F)cc4)C[C@@H]23)cc1 | 5.06%
CO[C@H]1CC[C@H]2CCN(C)C(=O)C[C@@H](c3ccccc3)CN(C)C(=O)c3cccc(C#N)c3OC[C@@H]1O2 | 0.912%
Cc1noc(C)c1S(=O)(=O)Nc1ccc2c(c1)C(=O)N([C@@H](C)CO)C[C@@H](C)[C@@H](CN(C)S(=O)(=O)c1ccccc1)OCCCC[C@H](C)O2 | -42.8%
O=C(N[C@@H]1CC[C@@H](CCNS(=O)(=O)Cc2ccccc2)O[C@@H]1CO)c1ccccc1F | 3.62%
CO[C@@H]1CN(C)C(=O)c2cc(NC(=O)c3ccccc3)ccc2OC[C@H](C)N(C(=O)CN(C)C)C[C@H]1C | -0.975%
COCC#Cc1ccc([C@@H]2[C@H]3CN(C(=O)C4CCOCC4)CC(=O)N3[C@H]2CO)cc1 | 10.1%
CO[C@@H]1CN(C)C(=O)c2cc(NC(=O)C3CC3)ccc2OC[C@H](C)N(C(=O)CN(C)C)C[C@H]1C | -3.57%
COc1ccc(C(=O)Nc2ccc3c(c2)OC[C@H](C)N(C(C)=O)C[C@@H](C)[C@@H](OC)CN(C)C3=O)cc1 | -16%
Cc1noc(C)c1S(=O)(=O)Nc1ccc2c(c1)C(=O)N([C@H](C)CO)C[C@H](C)[C@@H](CN(C)C(=O)CCC(F)(F)F)OCCCC[C@H](C)O2 | -11.4%
O=C(C[C@H]1C=C[C@H](NC(=O)NC2CCCCC2)[C@H](CO)O1)NCc1ccccc1 | 11.3%
O=C(C[C@@H]1C[C@H]2c3cc(NS(=O)(=O)c4ccc(F)cc4)ccc3O[C@H]2[C@@H](CO)O1)NCc1ccccc1F | -3.71%
CO[C@@H]1CN(C)C(=O)c2cc(NC(=O)Nc3ccc4c(c3)OCO4)ccc2OC[C@@H](C)NC[C@@H]1C | -4.97%
CNC(=O)C[C@H]1CC[C@@H]2[C@H](COc3ccc(NC(=O)Nc4ccc(F)c(F)c4)cc3C(=O)N2C)O1 | -1.52%
CC(C)NC(=O)N(C)C[C@@H]1Oc2cc(C#C[C@H](C)O)ccc2S(=O)(=O)N([C@@H](C)CO)C[C@H]1C | -1.62%
C[C@H]1CN([C@@H](C)CO)C(=O)c2cc(C#CC3CCCC3)cnc2O[C@H]1CN(C)C(=O)c1ccncc1 | 11.5%
COc1ccccc1-c1cnc2c(c1)C(=O)N([C@@H](C)CO)C[C@H](C)[C@H](CN(C)CC1CCOCC1)O2 | -4.73%
CC(C)NC(=O)N(C)C[C@@H]1Oc2ccc(NC(=O)C3CCCCC3)cc2CC(=O)N([C@H](C)CO)C[C@@H]1C | 1.64%
NCC[C@H]1CC[C@H](NC(=O)C2CC2)[C@@H](CO)O1 | 4.1%
COc1ccc(CN(C)C[C@@H]2OCCCC[C@H](C)Oc3ccc(NS(=O)(=O)c4ccc(F)cc4)cc3C(=O)N([C@@H](C)CO)C[C@@H]2C)cc1 | -2.85%

SMILES | inhibition
C[C@H]1CN([C@@H](C)CO)C(=O)Cc2cc(NS(=O)(=O)c3cn(C)cn3)ccc2O[C@@H]1CN(C)C(=O)Nc1ccc2c(c1)OCO2 | 1.37%
C[C@@H]1CN([C@@H](C)CO)C(=O)Cc2cc(NC(=O)Cc3ccccc3)ccc2O[C@@H]1CN(C)C(=O)Nc1ccc2c(c1)OCO2 | -20.2%
C[C@@H]1CN([C@@H](C)CO)S(=O)(=O)c2ccc(C#CCC3CCCC3)cc2O[C@H]1CN(C)Cc1ccc(C(=O)O)cc1 | -3.27%
C[C@@H]1CN([C@H](C)CO)C(=O)c2cc(-c3ccncc3)cnc2O[C@@H]1CN(C)C(=O)Cc1cccnc1 | 11.8%
N#C[C@H]1[C@@H](c2ccccc2C2=CCCC2)[C@H](CO)N1C(=O)c1cccc(F)c1 | 7.35%
O=C(Cc1ccccc1)N1C[C@H]2[C@@H](c3ccccc31)[C@H](CO)N2C(=O)c1ccc(F)cc1 | 7.78%
Cc1cccc(CN(C)C[C@H]2OCc3cn(nn3)CCCC(=O)N([C@@H](C)CO)C[C@H]2C)c1 | -6.24%
C[C@@H]1CN([C@@H](C)CO)C(=O)Cc2cc(NS(C)(=O)=O)ccc2O[C@@H]1CN(C)Cc1ccc2c(c1)OCO2 | -41.9%
Cn1cnc(S(=O)(=O)N2C[C@H](O)COC[C@@H]3O[C@H](CC(=O)NC4CCCC4)CC[C@H]32)c1 | 126% (active)
CO[C@@H]1CN(C)C(=O)c2ccc(NS(=O)(=O)c3cccc(F)c3)cc2OC[C@H](C)N(C(=O)Cc2cccnc2)C[C@@H]1C | 0.669%
CCCNC(=O)N1CC(=O)N2[C@@H](CO)[C@H](c3ccc(-c4ccc(C)cc4)cc3)[C@@H]2C1 | 14%
CCCC(=O)N1CC2(C1)CN(C(=O)Nc1cccc(F)c1)[C@@H](CO)c1c2c2ccc(OC)cc2n1C | 14.3%
Cc1noc(C)c1NC(=O)Nc1ccc2c(c1)C(=O)N([C@H](C)CO)C[C@@H](C)[C@@H](CN(C)S(=O)(=O)c1ccc(Cl)cc1)OCCCC[C@H](C)O2 | 108% (active)
Cc1ccccc1-c1ccc2c(c1)O[C@@H](CN(C)C(=O)Nc1ccc(F)cc1)[C@H](C)CN([C@@H](C)CO)S2(=O)=O | -6.84%
C[C@@H]1CN([C@H](C)CO)C(=O)c2cc(NC(=O)Nc3ccc(F)cc3)ccc2O[C@@H](C)CCCCO[C@H]1CN(C)Cc1ccc(Cl)c(Cl)c1 | 4.63%
O=C(Nc1cccc(C(F)(F)F)c1)c1ccc(N2CCNCC2)c([N+](=O)[O-])c1 | -2.54%
CN1C(=O)c2cc(NC(=O)C3CCOCC3)ccc2OC[C@@H]2O[C@H](CC(=O)NCc3ccccc3F)CC[C@H]21 | 4.38%
CO[C@H]1CN(C)C(=O)c2ccc(NS(C)(=O)=O)cc2OC[C@H](C)N(C(=O)C2CCC2)C[C@H]1C | 3.67%
CCCC(=O)Nc1ccc2c(c1)C(=O)N(C)C[C@H](OC)[C@@H](C)CN(C(C)=O)[C@H](C)CO2 | 3.22%
C[C@@H]1CN([C@@H](C)CO)C(=O)c2c(c3ccccc3n2C)-c2ccccc2CO[C@@H]1CN(C)Cc1ccc2c(c1)OCCN2C | 1.33%
CCCNC(=O)N1C[C@H](C)[C@@H](OC)CN(C)C(=O)c2ccc(NS(=O)(=O)CC(F)(F)F)cc2OC[C@@H]1C | -4.41%

SMILES | inhibition
CCCC#Cc1ccc([C@H]2[C@@H](CO)N3C(=O)CN(C(=O)c4ccncc4)C[C@@H]23)cc1 | -18.5%
O=C(C[C@@H]1CC[C@H]2[C@@H](COC[C@H](O)CN2S(=O)(=O)c2ccc(F)cc2)O1)N[C@H]1CCN(Cc2ccccc2)C1 | 2.74%
COc1ccc2c3c([nH]c2c1)[C@@H](CO)N(C(=O)c1cccc(F)c1)CC31CN(C(C)=O)C1 | -5.37%
COc1ccccc1NC(=O)N[C@H]1CC[C@H](CCNS(=O)(=O)c2ccc(Cl)cc2)O[C@H]1CO | 107% (active)
Cc1noc(C)c1S(=O)(=O)N(C)C[C@H]1OCc2cn(nn2)CCCC(=O)N([C@H](C)CO)C[C@H]1C | -10.8%
CC(C)NC(=O)Nc1ccc2c(c1)C(=O)N([C@@H](C)CO)C[C@@H](C)[C@H](CN(C)C(=O)Cc1ccccc1)OCCCC[C@H](C)O2 | 2.76%
CC(=O)N1Cc2cc(C(=O)NCc3cc(F)cc(F)c3)nc(-c3cccc(C4=CCCC4)c3)c2[C@@H]1CCO | -14.1%
COc1ccccc1S(=O)(=O)N[C@@H]1C=C[C@H](CC(=O)N2CCN(C)CC2)O[C@@H]1CO | 59.7%
COc1ccc(CN(C)C[C@H]2Oc3c(NS(=O)(=O)c4ccc(C)cc4)cccc3C(=O)N([C@@H](C)CO)C[C@@H]2C)cc1 | -5.34%
C[C@@H]1CCCCO[C@H](CN(C)C(=O)Nc2ccc3c(c2)OCO3)[C@H](C)CN([C@H](C)CO)C(=O)c2cc(NS(C)(=O)=O)ccc2O1 | -0.157%
C[C@@H]1CN([C@@H](C)CO)C(=O)c2cc(NS(=O)(=O)c3cn(C)cn3)ccc2O[C@@H]1CN(C)C(=O)NC1CCCCC1 | 12.5%
C[C@@H]1CN([C@H](C)CO)C(=O)Cc2cc(NS(=O)(=O)c3ccc(Cl)cc3)ccc2O[C@@H]1CN(C)C | -3.76%
C=C[C@H](OC)[C@@H](O)c1ccc(OC)c(O)c1 | -5.17%
COc1ccccc1-c1cnc2c(c1)C(=O)N([C@H](C)CO)C[C@H](C)[C@@H](CN(C)CC1CCOCC1)O2 | -8.2%
COCC(=O)N1[C@H](CO)[C@H](c2ccccc2)C12CN(C(=O)NC1CCCCC1)C2 | 14.7%
C[C@H]1CN([C@@H](C)CO)C(=O)c2cccc(NC(=O)Nc3ccccc3)c2O[C@@H]1CN(C)C(=O)Nc1cccc2ccccc12 | 8.48%
CC(C)NC(=O)N(C)C[C@H]1Oc2ncc(-c3ccc(C(=O)N(C)C)cc3)cc2C(=O)N([C@H](C)CO)C[C@H]1C | -3.24%
CC=Cc1ccc2n(c1=O)C[C@H]1[C@H](CO)[C@@H](C(=O)NCCc3cn(C)cn3)[C@@H]2N1C(=O)CC (mixture of isomers) | -3.21%
C[C@@H]1CN([C@H](C)CO)C(=O)c2cccc(NC(=O)C3CCCCC3)c2O[C@@H]1CN(C)C(=O)NC1CCCCC1 | 1.54%
CN(C)C(=O)c1cccc(-c2ccc(C3[C@H]4CNC[C@@H]3N4C(=O)Nc3ccccc3F)cc2)c1 (some centres not stated) | -26.3% and -7.38%
